Measured values: paper PMC3742633 (Molecular cancer therapeutics, 2013)

Legend:
[1] = biological target: recombinant human PFKFB3 protein (Homo sapiens, UniProt Q16875); test: Recombinant PFKFB3 kinase assay; format: biochemical
[2] = tested on: Jurkat T cell leukemia cells; test: Cell viability, trypan blue exclusion; format: cell-based; conditions: Homo sapiens, 48 h, read-out: IC50 cytotoxic effects (viability)
[3] = tested on: H522 human lung adenocarcinoma cells; test: Cell viability, trypan blue exclusion; format: cell-based; conditions: NCI-H522, 48 h, read-out: IC50 cytotoxic effects (viability)
Jurkat and H522 cells [4] = test: F26BP measurement in cells; format: cell-based, human; conditions: three hours exposure
Method in brief: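 Cells plated at 1×10^5/well, 24 h in RPMI or DMEM (5% CO2, 37°C), then exposed to test compound for 3 h. Cells triturated, washed twice in PBS, dissolved in […] NaOH. F26BP measured by coupled enzyme reaction and normalized to BCA protein. Triplicate or quadruplicate; unpaired two-tailed t-test.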

Jurkat or H522 cells = test: 2-[1-14C]-deoxy-D-glucose uptake; format: cell-based, human; conditions: three hours exposure, Jurkat and H522
Method in brief: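 Jurkat or H522 cells in RPMI 1640 + 10% FCS + 50 μg/ml gentamycin at 100,000/ml, treated immediately with DMSO vehicle or test compound for 3 h. Washed in glucose-free RPMI, 30 min with inhibitor, then 1 h with 14C-2-deoxyglucose (0.1 μCi/μl stock). Ice-cold washes, 0.5% SDS lysis, scintillation counting; counts normalized to BCA protein.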

Jurkat and H522 cells [5] = test: Intracellular ATP bioluminescence assay; format: cell-based, human; conditions: three hours exposure, Jurkat and H522
Method in brief: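 After plating at 1×10^5 cells/well (24 h, 37°C, 5% CO2) and 3 h test compound exposure, adherent cells were washed with cold PBS, lysed in passive lysis buffer and scraped. One freeze (−80°C)/thaw (37°C) cycle, cleared at 4°C. ATP read by firefly luciferase/D-luciferin luminescence at 560 nm against an ATP standard curve, as nmol/mg BCA protein.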

[6] = tested on: Jurkat T cell leukemia cells; test: Annexin V / propidium iodide flow cytometry; format: cell-based, human; conditions: 20 μM, five hours
[7] = Pharmacokinetic profile after IV administration; format: in vivo, female C57Bl/6 mice; conditions: plasma
Method in brief: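 Test compound was given IV to female C57Bl/6 mice, with 8 time points and 3 animals per time point. Plasma was extracted with acetonitrile and analysed by LC-MS/MS on a polar reverse-phase column with a 0.5% formic acid acetonitrile/water mobile phase. Tmax, Cmax, volume of distribution, half-life, clearance, AUCs and MRT were calculated from the concentration–time data.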

[8] = tested on: Jurkat T cell leukemia cells; conditions: previous studies; cited from earlier work
[9] = female, C57Bl/6, mouse, iv, 5 mg/kg

Sequence of recombinant human PFKFB3 protein (Q16875 whole entry): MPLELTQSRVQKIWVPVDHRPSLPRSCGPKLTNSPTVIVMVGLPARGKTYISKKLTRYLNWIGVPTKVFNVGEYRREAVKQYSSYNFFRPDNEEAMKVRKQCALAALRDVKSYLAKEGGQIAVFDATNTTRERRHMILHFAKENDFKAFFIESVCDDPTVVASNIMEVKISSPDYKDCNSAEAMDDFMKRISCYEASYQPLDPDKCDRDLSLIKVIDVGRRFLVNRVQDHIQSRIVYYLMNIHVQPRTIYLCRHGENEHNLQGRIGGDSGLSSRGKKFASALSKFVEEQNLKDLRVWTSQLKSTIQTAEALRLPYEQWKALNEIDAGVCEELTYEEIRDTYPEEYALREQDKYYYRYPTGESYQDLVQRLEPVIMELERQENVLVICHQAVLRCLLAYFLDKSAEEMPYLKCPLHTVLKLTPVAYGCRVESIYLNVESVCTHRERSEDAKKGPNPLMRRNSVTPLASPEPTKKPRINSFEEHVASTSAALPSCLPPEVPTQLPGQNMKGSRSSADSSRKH

`O=C(C=Cc1cccnc1)c1ccncc1` [3PO, 3-(3-pyridinyl)-1-(4-pyridinyl)-2-propen-1-one, reference compound] showed an IC50 [1] of 22.9 µM, an IC50 [2] of 7.2 µM and an IC50 [3] of 5.57 µM. The “effect on F26BP” value (Jurkat and H522 cells [4]) was “reduced”, the “effect on glucose uptake (14C-2DG)” value (Jurkat or H522 cells) was “reduced” and the “effect on intracellular ATP” value (Jurkat and H522 cells [5]) was “reduced”. The “cells undergoing early apoptosis (Annexin V+/PI−)” value [6] was “increased”, the AUC0-inf ([7]; IV, C57Bl/6 mice) was 36 ng/h/mL and the Cmax [7, 9] was 113 ng/mL. The clearance [7, 9] was 2310 mL/min/kg, the half-life [7, 9] was 18 min and the “concentrations that caused cell death” value [8] was > 10 µM.
